From PubChem BioAssay AID1216 (Sanford-Burnham Center for Chemical Genomics, 2008)
Out of some 190,000 compounds screened, about 660 (0.35%) were called active.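 Rule for the calls: active = activation factor of 2 or more at 20 µM; inactive = the rest.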 What follows is part of a selection rich in actives, with near analogues and random picks from the rest.

These compounds were tested against Mannose-6-phosphate isomerase (Homo sapiens) (UniProt P34949) (assay: human PMI activators, high substrate, primary screen, biochemical, fluorescence intensity, near-saturating mannose 6-phosphate (AID 1216)). Conditions: coupled PMI enzyme assay, resazurin fluorescence, 20 min; at 20 µM; active compounds read high; 1 = untreated enzyme, 0 = substrate-free blank.
Method in brief: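 Material: human phosphomannose isomerase with PGI, G6PDH, diaphorase coupling enzymes. Quantity: 15 ng/mL PMI. Medium: HEPES pH 7.4 buffer with MgCl2 and Tween-20. Reagent: Near-saturating mannose-6-phosphate, 1.0 mM. Compound: 20 µM single dose. Times: enzyme reaction with compound 20 min at room temperature. Detection: resorufin fluorescence at Ex 544/Em 590 nm.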

Sequence of Mannose-6-phosphate isomerase (Homo sapiens) (P34949 whole entry, looked up): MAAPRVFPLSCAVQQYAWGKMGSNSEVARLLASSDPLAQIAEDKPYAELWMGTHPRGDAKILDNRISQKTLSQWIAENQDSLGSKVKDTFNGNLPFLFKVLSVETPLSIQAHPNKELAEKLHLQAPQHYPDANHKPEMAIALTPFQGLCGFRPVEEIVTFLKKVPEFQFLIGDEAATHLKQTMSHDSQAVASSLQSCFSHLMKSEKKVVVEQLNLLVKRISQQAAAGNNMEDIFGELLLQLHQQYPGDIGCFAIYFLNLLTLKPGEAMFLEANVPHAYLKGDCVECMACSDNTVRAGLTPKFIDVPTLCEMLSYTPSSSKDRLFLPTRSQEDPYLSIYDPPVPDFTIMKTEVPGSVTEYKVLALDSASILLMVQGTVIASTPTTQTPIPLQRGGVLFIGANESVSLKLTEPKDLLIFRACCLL

Activation factor, inactive:
O=C(COc1ccc(-c2ccccc2)cc1)NN=C1CCCC1 1, O=C(Nc1ccccc1)c1cc2ccccc2[nH]1 0.9, Cc1cc(C)c(OCCN2CC(C)OC(C)C2)c(Br)c1 (stereo unspecified) 0.9, COc1ccc(-c2c3c(=O)n(C)c(=O)n(C)c3cn2-c2cccc(OC)c2)cc1 1.2, CN(C)CC(C)(C)CNC(=O)c1cc(Br)cc(Br)c1O 0.8, Cc1cc(C(=O)COC(=O)C2CC2)c(C)n1-c1ccc(F)cc1 0.9, Cc1ccc(OCc2n[nH]c(=S)n2-c2ccc(C)cc2)cc1 0.8, COC(=O)c1nc(NC(=O)c2ccc(F)cc2)n[nH]1 1, CCOC(=O)c1[nH]ncc1CN1CCCC(C(=O)c2ccc(OC)cc2C)C1 (stereo unspecified) 1.1, CCN(C(=O)COC(=O)c1cc(NS(=O)(=O)c2ccc(Cl)c([N+](=O)[O-])c2)ccc1O)C1CCCCC1 0.9, CCOC(=O)C(CC)/C(C)=N\NC(=O)c1cccc(C)c1 (stereo unspecified) 0.9, Cc1cccc(C)c1NC(=O)c1ccc(CN2CCc3ccccc3C2)cc1 1, CN1CCN(S(=O)(=O)c2cccc(C(=O)O)c2)CC1 1.1, COc1ccc(C2CC(c3cccs3)=NN2c2ccccc2)cc1 (stereo unspecified) 1.2, CCCC(=O)Nc1cccc(NC(=S)NC(=O)C(C)Oc2ccc(Cl)cc2Cl)c1 (stereo unspecified) 1, O=C1C2C3C=CC(C4CC34)C2C(=O)N1c1nccs1 (stereo unspecified) 1, COc1ccc(C2CC(c3cccs3)=NN2C(=O)CSc2nnc(N)s2)cc1OC (stereo unspecified) 1, CCCCn1c(O)c(N=NC(=O)Cn2c(C(F)(F)F)nc3ccccc32)c2ccccc21 1, CCN(CC)C(=O)C(=O)Nc1cccc(Br)c1 0.9, CCc1cccc(CC)c1NC(=S)NCc1ccc2[nH]c(C)cc2c1 0.9, S=C(c1ccc(-c2ccccc2)o1)N1CCCCC1 0.9, CS(=O)(=O)N(CC(=O)NC1CCCC1)Cc1ccc(F)cc1 1, COc1cc(OC)cc(C(=O)OCC(=O)Nc2ccc(F)cc2F)c1 0.9, COC(=O)c1[nH]c2ccccc2c1NC(=O)CN1CCCc2ccccc21 0.9, COc1ccc2c(-c3ccccc3)cc(SCC(=O)N(C)C3CCS(=O)(=O)C3)nc2c1 (stereo unspecified) 1.3, O=C(CNCc1ccc(Cl)cc1)Nc1cccc(C(=O)O)c1 1.1, Cc1ccc(N/C(N)=N/c2nc(C(F)(F)F)cc(C(F)(F)F)n2)cc1 1.1, O=C(Nc1ccc(NC(=O)c2ccco2)c(Cl)c1)c1cccc([N+](=O)[O-])c1 1, Cn1nc(-c2ccccc2)c(CO)c1Sc1ccccc1 1, Cc1scc(C(=O)NNC(=S)NCc2ccccc2)c1C 1.1, CC(C)(C)C(=O)CSc1nc2ccccc2o1 0.9, O=C(NCc1ccccc1Cl)C1CCCO1 (stereo unspecified) 1, C=CCc1ccccc1OCC(=O)N/N=C/c1ccccc1OCC 0.9, CC(=O)c1cc(C#N)c(N2CC(C)OC(C)C2)nc1C (stereo unspecified) 1, O=C(Nc1cnccn1)c1cccnc1 1, CSc1nc(O)c(Cc2ccccc2)c(=O)[nH]1 1, COCCn1c(C)cc(C2=NNC(=Nc3ccc(F)cc3)SC2)c1C 1.3, COC(=O)C(=Nc1ccccc1)/C(C(=O)C(=O)N(C)c1ccccc1)=C(\O)c1ccc(Cl)cc1 0.8, CCCCN=C1C([N+](=O)[O-])=CC=C2C1=NC1(CCCCC1)N2O 0.5, OCC1(Cc2ccccc2C(F)(F)F)CCN(Cc2cccc3cnccc23)CC1 0.9, C=CCNC(=O)c1ccccc1NC(=O)c1ccc(Cl)c(S(=O)(=O)Nc2cccc(C)c2C)c1 1, COCCn1c(C)cc(C(=O)COC(=O)/C=C/c2cccc(OC)c2)c1C 1, COc1ccc(N2CCN(C(=O)CCSCc3ccccc3F)CC2)cc1 0.9, O=C(Nc1ccccc1N1CCN(C(=O)c2ccccc2)CC1)c1ccc2c(c1)OCO2 0.9, COc1ccc(NC(=O)COc2ccc(C(=O)OCC(=O)N(C)C3CCS(=O)(=O)C3)cc2OC)cc1 (stereo unspecified) 1.1, O=C(Nc1cccnc1)c1cc2cc(Br)ccc2oc1=O 1.1, COc1cccc(CN2CCNC(=O)C2CC(=O)N(C)CCc2ccccn2)c1 (stereo unspecified) 0.7, O=C(OCc1ccc([N+](=O)[O-])cc1)c1ccccn1 0.9, CS/C(=C\[N+](=O)[O-])Nc1ccc(C)cc1 1, Cc1ccc(/C(N)=N/OC(=O)COc2ccc(Cl)c(C)c2)cc1 1, O=c1c2ccccc2c(-c2ccccc2)nn1Cc1ccccc1 1, O=C(NNC(=O)c1ccccc1[N+](=O)[O-])Nc1ccccc1C(F)(F)F 1, CCN(CC)CC1(O)CCN(C(=O)c2ccc(Cl)c(Cl)c2)CC1 0.9, c1ccc(Nc2n[nH]nc2-c2ccccc2)cc1 0.9, OCC(O)CN(c1ccccc1)c1ccccc1 (stereo unspecified) 1, COc1ccc(-c2nn(-c3ccccc3)cc2CN2CCCO2)c(F)c1 1, Cc1ccc(N/N=C2\COC(C)(C)CC2=O)cc1 1.9

Activation factor, active:
Cc1cc(C2=NNC(=Nc3ccc(S(=O)(=O)N4CCOCC4)cc3)SC2)c(C)n1CC1CCCO1 (stereo unspecified) 2.1, COC(=O)c1[nH]c2cccc(C)c2c1NC(=O)CN1CCCc2ccccc21 2.1, COc1ccc(/C=C/C(=O)c2cc(Br)ccc(=O)c2O)cc1 2.1, C=C1c2cc(CC)ccc2NC(=O)N1c1ccc(C)cc1 2.1, COc1ccc(Cc2nnc(SC)[nH]c2=O)cc1 2, S=c1[nH]nc(Nc2ccccc2)s1 2, O=C(/C=C\NCC(=O)c1ccccc1)c1ccccc1 2.5, COc1ccc(Br)cc1/C=N/Nc1ccc(Cl)c(C(=O)O)c1 2.6, COCCCNC(=S)NCCNc1nc2cc(C)c(C)cc2cc1C#N 2.1
